Reference: ChEMBL document CHEMBL1138232, “Optimization of naphthalimide-imidazoacridone with potent antitumor activity leading to clinical candidate (HKH40A, RTA 502)” (J Med Chem, 2007)

Legend:
LOX IMVI = assay: Antitumor activity against human LOX IMVI cells after 48 hrs; type: functional
How it was run: (§1)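 Tested in the NCI 60 human tumour cell line screen, with continuous drug exposure for 48 h. Values include LC50 derived from the screen.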

COLO 205 = assay: Antitumor activity against human Colo205 cells expressing mutated p53; type: functional, cell-based
How it was run: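 Compounds tested as tri(methanesulfonate) salts, soluble in water and dilute buffers. Human tumour cells carrying wild-type or mutated p53 were exposed for 5 days, and viability was read by MTT assay. GI50, TGI and LC50 were calculated from the MTT data. Values are means ± SD of at least three independent experiments, with coefficients of variation of 10–20%.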

[1] = Plasma clearance in CD2F1 mouse at 20 mg/kg, iv; type: ADME, organism-based; parameters: dose 20 mg/kg, route intravenous
How it was run: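 Pilot pharmacokinetics in CD2F1 mice after i.v. injection. Total plasma clearance derived from plasma concentration data.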

[2] = Drug level in F344 rat plasma at 20 mg/kg, iv after 4 hrs; type: ADME, organism-based; parameters: dose 20 mg/kg, route intravenous
How it was run: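 Single i.v. dose of 20 mg/kg to ncr nu/nu mice and an F344 rat. Plasma concentrations followed over time and fitted by nonlinear regression to give distribution and elimination phases, AUC and apparent volumes of distribution. Detection limit 50 nM.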

[3] = Antitumor activity against human HL60 (TB) cells after 48 hrs; type: functional, HL-60(TB); conditions: HL-60, 48 h; how it was run: as §1
SR = assay: Antitumor activity against human SR cells after 48 hrs; type: functional
How it was run: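 NCI 60 human tumour cell line screen; 48 h continuous drug exposure. Compounds tested as tri(methanesulfonate) salts, soluble in water and dilute buffers. Dilute solutions are light-sensitive and adsorb to glass or quartz.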

HOP-92 = assay: Antitumor activity against human HOP92 cells after 48 hrs; type: functional; conditions: HOP-92, 48 h; how it was run: as §1
[4] = read-out: Log LC50 (the source's name) (converted)

COc1ccc2c(c1)c(=O)c1c(NCCCN3CCN(CCCN4C(=O)c5cccc6cc([N+](=O)[O-])cc(c56)C4=O)CC3)ccc3ncn2c31.CS(=O)(=O)O
GI50 (LOX IMVI): 1.86 nM
CC50 (LOX IMVI; [4]): > 1000 nM
TGI (LOX IMVI; read-out: Log TGI (converted)): 77.6 nM
IC50 (COLO 205): 80 nM
clearance [1]: 238 mL/min/kg
concentration at 4 h [2]: 90 nM
GI50 [3]: 0.159 nM
CC50 [3, 4]: > 1000 nM
GI50 (SR): < 0.1 nM
CC50 (SR; [4]): 17 nM
TGI (SR; read-out: Log TGI (converted)): < 0.1 nM
GI50 (HOP-92): 5.13 nM
CC50 (HOP-92; [4]): > 1000 nM
TGI (HOP-92; read-out: Log TGI (converted)): 63.1 nM
